# In ChEMBL document CHEMBL5705897, “Characterization of WZ4003 and HTH-01-015 as selective inhibitors of the LKB1-tumour-suppressor-activated NUAK kinases” (Biochem J, 2014):
# Calls of active or inactive are those of the source. The calls are words filed in the database; no cut-off is given here.
# Legend:
# [1] = molecular target: Calcium/calmodulin-dependent protein kinase type 1 (Homo sapiens) (UniProt Q14012); assay: Inhibition of recombinant human N-terminal GST-tagged CAMK1alpha (2 to 369 residues) expressed in Escherichia coli assessed as remaining activity at 1 uM using YLRRRLSDSNF as substrate incubated for 30 mins in presence of [gamma-33P]ATP by filter binding method relative to control
# In short: (§1)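 Screened at the International Centre for Protein Kinase Profiling against a 140-kinase panel, with inhibitor at 0.1 or 1 μM; activity expressed as percentage of DMSO control reactions, mean of triplicate reactions.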
# MEF [2] = assay: Antiproliferative activity against NUAK1+/+ MEF cells assessed as reduction in cell viability at 10 uM after 5 days by CellTiter 96 non-radioactive cell proliferation assay; assay type: functional, cell-based; settings: Mus musculus, time 5.0 day
# In short: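 Colorimetric CellTiter 96 AQueous proliferation assay in 96-well format; 2000 cells/well seeded for U2OS, 3000 cells/well for MEFs; grown 5 days with or without 10 μM inhibitor; run in triplicate. Inhibitors dissolved in DMSO, final DMSO in medium ≤1%. MEFs cultured in DMEM/10% FBS, glutamine, non-essential amino acids, sodium pyruvate.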
# MEF [3] = assay: Inhibition of cell migration in NUAK1+/+ MEF cells at 10 uM pre incubated for 1 hr followed by overnight incubation and measured after 15 to 20 hrs by microscopic based wound healing assay; assay type: functional; settings: Mus musculus
# In short: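 Wound healing: equal MEF numbers loaded into both chambers of inserts with a 500 μm gap, inhibitor (10 μM) added 1 h before; after overnight at 37 °C, 5% CO2 insert removed and gap closure filmed by time-lapse microscopy every 2 min over 15–20 h; triplicate.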
# [4] = molecular target: T1, Aurora kinase A (Homo sapiens) (UniProt O14965); assay: Inhibition of recombinant human N-terminal […] Aurora A (2 to 403 residues) expressed in Escherichia coli assessed as remaining activity at 1 uM using LRRLSLGLRRLSLGLRRLSLGLRRLSLG as substrate incubated for 30 mins in presence of [gamma-33P]ATP by filter binding method relative to control; in short: as §1
# T1 sequence (whole entry): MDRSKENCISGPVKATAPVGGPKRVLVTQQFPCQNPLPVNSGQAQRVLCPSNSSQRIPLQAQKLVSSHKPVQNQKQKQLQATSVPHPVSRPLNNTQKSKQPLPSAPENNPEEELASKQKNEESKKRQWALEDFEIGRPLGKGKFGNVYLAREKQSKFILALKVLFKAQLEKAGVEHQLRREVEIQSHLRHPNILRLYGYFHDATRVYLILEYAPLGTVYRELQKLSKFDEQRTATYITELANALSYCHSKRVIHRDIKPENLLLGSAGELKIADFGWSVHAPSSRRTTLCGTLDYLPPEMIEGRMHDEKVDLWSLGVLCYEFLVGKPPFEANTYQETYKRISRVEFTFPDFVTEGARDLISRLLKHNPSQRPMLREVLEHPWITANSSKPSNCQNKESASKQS
# [5] = molecular target: MAP/microtubule affinity-regulating kinase 3 (Homo sapiens) (UniProt P27448); assay: Inhibition of recombinant human N-terminal His6-tagged MARK3 (2 to 729 residues) expressed in baculovirus infected Sf21 cells assessed as remaining activity at 1 uM using CHKtide as substrate incubated for 30 mins in presence of [gamma-33P]ATP by filter binding method relative to control; in short: as §1
# Sequence of MAP/microtubule affinity-regulating kinase 3 (Homo sapiens) (P27448 whole entry, looked up, the tested form may be a part): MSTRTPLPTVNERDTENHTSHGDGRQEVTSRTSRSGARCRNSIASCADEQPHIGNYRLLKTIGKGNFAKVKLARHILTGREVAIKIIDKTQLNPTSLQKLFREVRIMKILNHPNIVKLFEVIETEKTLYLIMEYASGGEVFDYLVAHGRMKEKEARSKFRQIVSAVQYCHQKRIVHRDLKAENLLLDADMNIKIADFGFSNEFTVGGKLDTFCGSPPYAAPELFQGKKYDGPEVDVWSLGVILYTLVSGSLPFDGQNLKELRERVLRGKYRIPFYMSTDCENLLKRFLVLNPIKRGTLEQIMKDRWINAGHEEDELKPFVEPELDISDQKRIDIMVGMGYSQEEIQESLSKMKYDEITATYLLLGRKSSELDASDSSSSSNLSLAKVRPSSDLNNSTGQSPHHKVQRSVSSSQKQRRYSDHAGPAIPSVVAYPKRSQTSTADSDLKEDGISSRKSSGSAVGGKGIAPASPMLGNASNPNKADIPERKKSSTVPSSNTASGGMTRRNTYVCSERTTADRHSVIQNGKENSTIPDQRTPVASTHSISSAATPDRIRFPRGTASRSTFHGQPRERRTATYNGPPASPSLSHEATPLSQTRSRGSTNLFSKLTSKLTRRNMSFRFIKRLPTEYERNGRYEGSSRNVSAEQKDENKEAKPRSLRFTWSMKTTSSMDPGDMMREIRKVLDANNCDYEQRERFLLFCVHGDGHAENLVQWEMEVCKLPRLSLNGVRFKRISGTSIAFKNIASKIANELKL
# Sequence of Calcium/calmodulin-dependent protein kinase type 1 (Homo sapiens) (Q14012 whole entry, looked up, the tested form may be a part): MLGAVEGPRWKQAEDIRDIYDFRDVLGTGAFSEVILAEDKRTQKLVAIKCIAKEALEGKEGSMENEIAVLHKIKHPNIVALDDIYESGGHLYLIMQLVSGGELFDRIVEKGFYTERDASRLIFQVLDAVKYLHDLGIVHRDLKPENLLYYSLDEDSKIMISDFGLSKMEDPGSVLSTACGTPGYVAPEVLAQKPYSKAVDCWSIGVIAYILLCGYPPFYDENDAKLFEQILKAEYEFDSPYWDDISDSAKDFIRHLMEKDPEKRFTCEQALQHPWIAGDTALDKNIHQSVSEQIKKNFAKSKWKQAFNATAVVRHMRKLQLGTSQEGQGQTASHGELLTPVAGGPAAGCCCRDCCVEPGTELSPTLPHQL
smiles,measurement,setting,value
CCC(=O)Nc1cccc(Oc2nc(Nc3ccc(N4CCN(C)CC4)cc3OC)ncc2Cl)c1,Activity,[1],81%
same,inhibition,MEF [2],Active
same,inhibition,MEF [3],Active
same,Activity,[4],75%
same,Activity,[5],51%
